Experimental data: ChEMBL document CHEMBL4257551, “Glycyrrhizic acid from licorice down-regulates inflammatory responses via blocking MAPK and PI3K/Akt-dependent NF-κB signalling pathways in TPA-induced skin inflammation” (2018)
The source made the active and inactive calls. No cut-off for these calls is given here.

Columns and labels:
[1] = system: Mus musculus; assay: Antiinflammatory activity against TPA-induced ear edema in BALB/c mouse assessed as decrease in iNOS expression in edema administered topically for 15 mins prior to TPA challenge by immunohistochemical method; format: functional, organism-based
[2] = system: Mus musculus; assay: Antiinflammatory activity against TPA-induced ear edema in BALB/c mouse assessed as decrease in ear punches at 50 mM administered topically for 15 mins prior to TPA challenge and measured after 6 hrs relative to control; format: functional; design: scale not given: the % may be the effect or the level left
Summary of the method: (§1)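 Female BALB/c mice, 4–5 weeks old, n = 3 per group. Both ears received 30 μL of test solution in DMSO:methylene chloride (20:80) at 50, 100, 150 or 200 mM. Topical TPA (30 μL, 25 μg mL⁻¹) followed 15 min later. Mice were killed at 6 h, and two 6 mm punches per animal were weighed. Controls had vehicle then acetone. Mean ± SD of six experiments in triplicate.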

[3] = system: Mus musculus; assay: Antiinflammatory activity against TPA-induced ear edema in BALB/c mouse assessed as weight of ear punches at 200 mM, ip administered 15 mins prior to TPA challenge and measured after 6 hrs (reference value: 12.5 +/- 0.3 mg); format: functional
[4] = system: Mus musculus; assay: Antiinflammatory activity against TPA-induced ear edema in BALB/c mouse assessed as decrease in weight of ear punches at 5 mg administered topically for 15 mins prior to TPA challenge and measured after 12 hrs relative to control; format: functional; design: scale not given: the % may be the effect or the level left
[5] = system: Mus musculus; assay: Antiinflammatory activity against TPA-induced ear edema in BALB/c mouse assessed as decrease in Akt phosphorylation in edema administered topically for 15 mins prior to TPA challenge by immunohistochemical method; format: functional, organism-based
[6] = system: Mus musculus; assay: Antiinflammatory activity against TPA-induced ear edema in BALB/c mouse assessed as decrease in PI3K p85 phosphorylation in edema administered topically for 15 mins prior to TPA challenge by immunohistochemical method; format: functional, organism-based
[7] = system: Mus musculus; assay: Antiinflammatory activity against TPA-induced ear edema in BALB/c mouse assessed as decrease in epidermal hyperplasia in edema administered topically for 15 mins prior to TPA challenge and measured after 6 hrs by hematoxylin/eosin staining-based microscopic method; format: functional, organism-based
Summary of the method: (§2)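 Female BALB/c mice were pretreated topically at 50–200 mM, then given TPA. Ears were taken at 6 h, fixed in 4% PFA, decalcified in EDTA, paraffin-embedded and sectioned at 4 μm for H&E. Epidermal hyperplasia and dermal leukocyte infiltration were scored in at least five regions at 200×. ANOVA with Dunnett's test.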

[8] = system: Mus musculus; assay: Antiinflammatory activity against TPA-induced ear edema in BALB/c mouse assessed as decrease in ear punches at 200 mM administered topically for 15 mins prior to TPA challenge and measured after 6 hrs relative to control; format: functional; design: scale not given: the % may be the effect or the level left; summary of the method: as §1
[9] = system: Mus musculus; assay: Antiinflammatory activity against TPA-induced ear edema in BALB/c mouse assessed as weight of ear punches at 200 mM, ip administered 15 mins prior to TPA challenge and measured after 3 hrs (reference value: 8.3 +/- 0.1 mg); format: functional
[10] = system: Mus musculus; assay: Antiinflammatory activity against TPA-induced ear edema in BALB/c mouse assessed as decrease in weight of ear punches at 5 mg administered topically for 15 mins prior to TPA challenge and measured after 48 hrs relative to control; format: functional; design: scale not given: the % may be the effect or the level left
[11] = system: Mus musculus; assay: Antiinflammatory activity against TPA-induced ear edema in BALB/c mouse assessed as decrease in 18F-FDG uptake in ears administered topically for 15 mins prior to TPA challenge and measured after 24 hrs by microPET-CT imaging method; format: functional, organism-based
Summary of the method: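 CT-guided regions of interest were drawn over the ears, and uptake was expressed as SUVmax and SUVmean. Dosing was 200 mM in DMSO:methylene chloride (20:80) on the ears before topical TPA.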

[12] = system: Mus musculus; assay: Antiinflammatory activity against TPA-induced ear edema in BALB/c mouse assessed as weight of ear punches at 200 mM, ip administered 15 mins prior to TPA challenge and measured after 24 hrs (reference value: 12.1 +/- 0.2 mg); format: functional
[13] = system: Mus musculus; assay: Antiinflammatory activity against TPA-induced ear edema in BALB/c mouse assessed as weight of ear punches at 200 mM administered topically for 15 mins prior to TPA challenge and measured after 24 hrs (reference value: 12.1 +/- 0.2 mg); format: functional
[14] = system: Mus musculus; assay: Antiinflammatory activity against TPA-induced ear edema in BALB/c mouse assessed as decrease in p65 phosphorylation in edema administered topically for 15 mins prior to TPA challenge by immunohistochemical method; format: functional, organism-based
[15] = system: Mus musculus; assay: Antiinflammatory activity against TPA-induced ear edema in BALB/c mouse assessed as weight of ear punches at 200 mM, po administered 15 mins prior to TPA challenge and measured after 3 hrs (reference value: 8.3 +/- 0.1 mg); format: functional
[16] = system: Mus musculus; assay: Antiinflammatory activity against TPA-induced ear edema in BALB/c mouse assessed as weight of ear punches at 200 mM administered topically for 15 mins prior to TPA challenge and measured after 48 hrs (reference value: 11.4 +/- 0.3 mg); format: functional
[17] = system: Mus musculus; assay: Antiinflammatory activity against TPA-induced ear edema in BALB/c mouse assessed as weight of ear punches at 200 mM, po administered 15 mins prior to TPA challenge and measured after 12 hrs (reference value: 12.4 +/- 0.1 mg); format: functional
[18] = system: Mus musculus; assay: Antiinflammatory activity against TPA-induced ear edema in BALB/c mouse assessed as decrease in ERK1/2 phosphorylation in edema administered topically for 15 mins prior to TPA challenge by immunohistochemical method; format: functional, organism-based
[19] = system: Mus musculus; assay: Antiinflammatory activity against TPA-induced ear edema in BALB/c mouse assessed as weight of ear punches at 200 mM administered topically for 15 mins prior to TPA challenge and measured after 12 hrs (reference value: 12.4 +/- 0.1 mg); format: functional
[20] = system: Mus musculus; assay: Antiinflammatory activity against TPA-induced ear edema in BALB/c mouse assessed as decrease in Akt expression in edema at 50 to 200 mM administered topically for 15 mins prior to TPA challenge by immunohistochemical method; format: functional, organism-based
[21] = system: Mus musculus; assay: Antiinflammatory activity against TPA-induced ear edema in BALB/c mouse assessed as decrease in p38 phosphorylation in edema administered topically for 15 mins prior to TPA challenge by immunohistochemical method; format: functional, organism-based
[22] = system: Mus musculus; assay: Antiinflammatory activity against TPA-induced ear edema in BALB/c mouse assessed as weight of ear punches at 200 mM, ip administered 15 mins prior to TPA challenge and measured after 12 hrs (reference value: 12.4 +/- 0.1 mg); format: functional
[23] = system: Mus musculus; assay: Antiinflammatory activity against TPA-induced ear edema in BALB/c mouse assessed as decrease in weight of ear punches at 5 mg administered topically for 15 mins prior to TPA challenge and measured after 6 hrs relative to control; format: functional; design: scale not given: the % may be the effect or the level left
[24] = system: Mus musculus; assay: Antiinflammatory activity against TPA-induced ear edema in BALB/c mouse assessed as decrease in weight of ear punches at 200 mM, po administered 15 mins prior to TPA challenge and measured after 24 hrs relative to control; format: functional; design: scale not given: the % may be the effect or the level left
[25] = system: Mus musculus; assay: Antiinflammatory activity against TPA-induced ear edema in BALB/c mouse assessed as decrease in ear punches at 100 mM administered topically for 15 mins prior to TPA challenge and measured after 6 hrs relative to control; format: functional; design: scale not given: the % may be the effect or the level left; summary of the method: as §1
[26] = system: Mus musculus; assay: Antiinflammatory activity against TPA-induced ear edema in BALB/c mouse assessed as decrease in IkappaBalpha degradation in edema administered topically for 15 mins prior to TPA challenge by immunohistochemical method; format: functional, organism-based
[27] = system: Mus musculus; assay: Antiinflammatory activity against TPA-induced ear edema in BALB/c mouse assessed as decrease in ear punches administered topically for 15 mins prior to TPA challenge and measured after 6 hrs; format: functional, organism-based; summary of the method: as §1
[28] = system: Mus musculus; assay: Antiinflammatory activity against TPA-induced ear edema in BALB/c mouse assessed as weight of ear punches at 200 mM, po administered 15 mins prior to TPA challenge and measured after 6 hrs (reference value: 12.5 +/- 0.3 mg); format: functional
[29] = system: Mus musculus; assay: Antiinflammatory activity against TPA-induced ear edema in BALB/c mouse assessed as decrease in leucocyte infiltration in edema administered topically for 15 mins prior to TPA challenge and measured after 6 hrs by hematoxylin/eosin staining-based microscopic method; format: functional, organism-based; summary of the method: as §2
[30] = system: Mus musculus; assay: Antiinflammatory activity against TPA-induced ear edema in BALB/c mouse assessed as decrease in COX2 expression in edema administered topically for 15 mins prior to TPA challenge by immunohistochemical method; format: functional, organism-based
[31] = system: Mus musculus; assay: Antiinflammatory activity against TPA-induced ear edema in BALB/c mouse assessed as weight of ear punches at 200 mM administered topically for 15 mins prior to TPA challenge and measured after 3 hrs (reference value: 8.3 +/- 0.1 mg); format: functional
[32] = system: Mus musculus; assay: Antiinflammatory activity against TPA-induced ear edema in BALB/c mouse assessed as decrease in weight of ear punches at 5 mg administered topically for 15 mins prior to TPA challenge and measured after 24 hrs relative to control; format: functional; design: scale not given: the % may be the effect or the level left
[33] = system: Mus musculus; assay: Antiinflammatory activity against TPA-induced ear edema in BALB/c mouse assessed as decrease in PI3K p85 expression in edema at 50 to 200 mM administered topically for 15 mins prior to TPA challenge by immunohistochemical method; format: functional, organism-based
[34] = system: Mus musculus; assay: Antiinflammatory activity against TPA-induced ear edema in BALB/c mouse assessed as decrease in weight of ear punches at 5 mg administered topically for 15 mins prior to TPA challenge and measured after 3 hrs relative to control; format: functional; design: scale not given: the % may be the effect or the level left
[35] = system: Mus musculus; assay: Antiinflammatory activity against TPA-induced ear edema in BALB/c mouse assessed as weight of ear punches at 200 mM, ip administered 15 mins prior to TPA challenge and measured after 48 hrs (reference value: 11.4 +/- 0.3 mg); format: functional
[36] = system: Mus musculus; assay: Antiinflammatory activity against TPA-induced ear edema in BALB/c mouse assessed as decrease in ear punches at 150 mM administered topically for 15 mins prior to TPA challenge and measured after 6 hrs relative to control; format: functional; design: scale not given: the % may be the effect or the level left; summary of the method: as §1
[37] = system: Mus musculus; assay: Antiinflammatory activity against TPA-induced ear edema in BALB/c mouse assessed as decrease in weight of ear punches at 200 mM, po administered 15 mins prior to TPA challenge and measured after 48 hrs relative to control; format: functional; design: scale not given: the % may be the effect or the level left
[38] = system: Mus musculus; assay: Antiinflammatory activity against TPA-induced ear edema in BALB/c mouse assessed as decrease in IkappaBalpha phosphorylation in edema administered topically for 15 mins prior to TPA challenge by immunohistochemical method; format: functional, organism-based

## CC1(C)[C@@H](O[C@H]2O[C@H](C(=O)O)[C@@H](O)[C@H](O)[C@H]2O[C@@H]2O[C@H](C(=O)O)[C@@H](O)[C@H](O)[C@H]2O)CC[C@]2(C)[C@H]3C(=O)C=C4[C@@H]5C[C@@](C)(C(=O)O)CC[C@]5(C)CC[C@@]4(C)[C@]3(C)CC[C@@H]12 [GLYCYRRHIZIN]
[1]
  Activity: Dose-dependent effect
[2]
  Activity: 31.5%
[3]
  Activity: 14.6 mg
[4]
  Activity: 87.5%
[5]
  Activity: Dose-dependent effect
[6]
  Activity: Dose-dependent effect
[7]
  Activity: Dose-dependent effect
[8]
  Activity: 87.7%
[9]
  Activity: 7.8 mg
[10]
  Activity: 88.7%
[11]
  Activity: Active
[12]
  Activity: 13.5 mg
[13]
  Activity: 5.9 mg
[14]
  Activity: Dose-dependent effect
[15]
  Activity: 8 mg
[16]
  Activity: 5.9 mg
[17]
  Activity: 12.1 mg
[18]
  Activity: Dose-dependent effect
[19]
  Activity: 6.1 mg
[20]
  Activity: Active
[21]
  Activity: Dose-dependent effect
[22]
  Activity: 14.1 mg
[23]
  Activity: 87.7%
[24]
  Activity: 66.7%
[25]
  Activity: 60.3%
[26]
  Activity: Dose-dependent effect
[27]
  Activity: Dose-dependent effect
[28]
  Activity: 12.3 mg
[29]
  Activity: Dose-dependent effect
[30]
  Activity: Dose-dependent effect
[31]
  Activity: 5.6 mg
[32]
  Activity: 89.9%
[33]
  Activity: Active
[34]
  Activity: 87.1%
[35]
  Activity: 13.1 mg
[36]
  Activity: 63%
[37]
  Activity: 64.5%
[38]
  Activity: Dose-dependent effect
